Assay results taken from ChEMBL document CHEMBL4004783, “Penicisulfuranols A-F, Alkaloids from the Mangrove Endophytic Fungus Penicillium janthinellum HDN13-309” (J Nat Prod, 2017).
Counter-ions that a name gives are not always drawn.

What was measured:
HL-60 = test: Cytotoxicity against human HL60 cells assessed as reduction in cell viability by MTT assay; type: functional, cell-based
Outline: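 HL-60 human promyelocytic leukemia cells; viability read by MTT method; IC50 values reported.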

HeLa = test: Cytotoxicity against human HeLa cells assessed as reduction in cell viability by SRB assay; type: functional, cell-based
Outline: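 HeLa human cervical carcinoma cells; cell growth read by sulforhodamine B (SRB) method; IC50 values reported.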

Structure (SMILES) | IC50 (HL-60) [nM] | IC50 (HeLa) [nM]
COc1ccc2c(c1OC)O[C@]1(C(=O)N3O[C@H]4[C@H](O)C=C[C@@H](O)[C@@]4(O)C[C@@]3(SC)C(=O)N1C)[C@@H]2SC | > 30000 | > 30000
COc1ccc2c(c1OC)O[C@]13C(=O)N4O[C@H]5[C@H](O)C=C[C@@H](O)[C@@]5(O)C[C@@]4(SSS[C@H]21)C(=O)N3C | 1200 | 300
COc1ccc2c(c1OC)O[C@]13C(=O)N4O[C@H]5[C@H](O)C=C[C@@H](Cl)[C@@]5(O)C[C@@]4(SS[C@H]21)C(=O)N3C | 100 | 500
COc1ccc2c(c1OC)O[C@]1(C(=O)N3O[C@H]4[C@H](O)C=C[C@@H](Cl)[C@@]4(O)C[C@@]3(SC)C(=O)N1C)[C@@H]2SC | > 30000 | > 30000
COc1ccc2c(c1OC)O[C@]13C(=O)N4O[C@H]5[C@H](O)C=C[C@@H](O)[C@@]5(O)C[C@@]4(SS[C@H]21)C(=O)N3C | 1600 | 3900
COc1cccc2c1O[C@]1(C(=O)N3O[C@H]4[C@H](O)C=C[C@@H](O)[C@@]4(O)C[C@@]3(SC)C(=O)N1C)[C@@H]2SC | > 30000 | > 30000
COc1cccc2c1C(=O)c1c(O)c3c(c(O)c1C2=O)C[C@@](O)(C(=O)CO)C[C@@H]3O[C@H]1C[C@H](N)[C@H](O)[C@H](C)O1 [DOXORUBICIN HYDROCHLORIDE] | – | 500
